Activity calls are given as the source filed them. No cut-off for these calls is given here.

We go through five compounds from ChEMBL document CHEMBL1137702, “Identification of hydrolytically stable and selective P2Y(1) receptor agonists” (Eur J Med Chem, 2009).

In experiment [1] the target is T1, Ectonucleoside triphosphate diphosphohydrolase 1 (Homo sapiens) (UniProt P49961).
T1 sequence (whole entry): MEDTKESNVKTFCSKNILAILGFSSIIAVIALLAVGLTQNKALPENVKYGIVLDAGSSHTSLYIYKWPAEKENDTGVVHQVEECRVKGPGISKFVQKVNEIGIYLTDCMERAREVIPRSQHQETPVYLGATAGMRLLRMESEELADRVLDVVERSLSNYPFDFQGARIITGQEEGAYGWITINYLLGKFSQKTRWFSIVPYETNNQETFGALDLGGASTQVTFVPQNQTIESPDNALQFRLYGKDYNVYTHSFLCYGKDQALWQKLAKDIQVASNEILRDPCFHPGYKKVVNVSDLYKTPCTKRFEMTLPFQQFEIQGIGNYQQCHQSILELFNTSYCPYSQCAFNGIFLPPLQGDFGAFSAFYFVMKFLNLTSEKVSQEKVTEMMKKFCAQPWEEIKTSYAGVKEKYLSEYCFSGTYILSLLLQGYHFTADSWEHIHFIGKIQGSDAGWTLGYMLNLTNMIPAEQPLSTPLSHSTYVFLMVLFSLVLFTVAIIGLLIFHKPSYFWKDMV
In words: Activity of human NTPDase 1 expressed in human 293T cells assessed as drug hydrolysis at 100 uM after 20 mins relative to ATP. Type of experiment: cell-based. More on the design: scale not given: the % may be the effect or the level left. An outline of the steps: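 Human NTPDase1, 2, 3 or 8 in crude extracts of transfected 293T cells, pre-incubated 3 min at 37 °C in Tris-Ringer buffer pH 7.4. […] Untransfected-cell extract activity subtracted.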

In experiment [2] the target is T2, Ectonucleotide pyrophosphatase/phosphodiesterase family member 1 (Homo sapiens) (UniProt P22413).
T2 sequence (whole entry): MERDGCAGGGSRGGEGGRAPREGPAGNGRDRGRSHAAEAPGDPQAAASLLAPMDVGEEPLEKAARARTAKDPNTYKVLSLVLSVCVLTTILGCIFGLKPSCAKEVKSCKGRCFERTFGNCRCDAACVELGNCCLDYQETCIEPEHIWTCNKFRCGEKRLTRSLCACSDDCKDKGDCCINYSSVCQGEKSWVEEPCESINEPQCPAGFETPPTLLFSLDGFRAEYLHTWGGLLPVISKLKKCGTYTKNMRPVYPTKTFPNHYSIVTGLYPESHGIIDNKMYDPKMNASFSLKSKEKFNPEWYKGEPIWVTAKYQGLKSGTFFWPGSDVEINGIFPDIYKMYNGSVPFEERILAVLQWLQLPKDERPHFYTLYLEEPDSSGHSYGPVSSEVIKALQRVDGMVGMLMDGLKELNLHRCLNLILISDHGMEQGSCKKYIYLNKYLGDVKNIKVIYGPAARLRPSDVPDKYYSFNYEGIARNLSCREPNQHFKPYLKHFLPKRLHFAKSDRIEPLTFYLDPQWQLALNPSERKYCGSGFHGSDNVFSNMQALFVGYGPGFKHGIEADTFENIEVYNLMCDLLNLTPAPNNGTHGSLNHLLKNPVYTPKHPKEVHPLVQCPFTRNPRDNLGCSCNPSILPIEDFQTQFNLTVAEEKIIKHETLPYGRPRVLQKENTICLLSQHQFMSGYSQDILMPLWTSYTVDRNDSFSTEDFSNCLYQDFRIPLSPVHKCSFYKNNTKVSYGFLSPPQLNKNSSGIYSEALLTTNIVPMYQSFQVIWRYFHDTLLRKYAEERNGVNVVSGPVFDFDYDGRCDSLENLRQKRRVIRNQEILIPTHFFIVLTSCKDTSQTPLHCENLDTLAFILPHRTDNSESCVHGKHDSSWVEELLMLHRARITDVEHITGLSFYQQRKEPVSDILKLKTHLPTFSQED
The experiment can be described thus: Activity of human NPP1 expressed in human 293T cells assessed as drug hydrolysis at 100 uM after 20 mins by reverse-phase HPLC relative to p-nitrophenyl-thymidine-5-monophosphate. Type of experiment: cell-based. More on the design: scale not given: the % may be the effect or the level left. In a few lines: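 Crude extract of 293T cells transfected with human NPP1 or NPP3, pre-incubated 3 min at 37 °C in 1 mM CaCl2, 140 mM NaCl, 5 mM KCl, 50 mM Tris pH 8.5. Substrate at 100 µM final for 20 min, stopped in ice-cold perchloric acid and neutralized with KOH. Loss of analogue quantified by reverse-phase HPLC with ion-pair phosphate mobile phase pH 7.0. pnp-TMP (p-nitrophenol at 410 nm) served as the 100% reference.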

Another experiment deals with P2Y purinoceptor 2 (Homo sapiens, UniProt P41231). In words: Antagonist activity at human P2Y2 receptor expressed in human 1321N1 cells assessed as inhibition of UTP-induced increase in intracellular calcium concentration by dual-excitation spectrofluorimetric analysis. Type of experiment: functional, cell-based. In a few lines:
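Fura-2-loaded suspensions of stably transfected 1321N1 cells were assayed at 37 °C in HEPES-buffered saline pH 7.4 with 1 mM Ca2+ and Mg2+. […] [Ca2+]i was read by dual-excitation spectrofluorometry.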
On the technique in general: Calcium flux is commonly read through the fluorescence of an indicator in the cells.

Experiment [3] has as its target T1, Ectonucleoside triphosphate diphosphohydrolase 1 (Homo sapiens). In words: Inhibition of human NTPDase 1 expressed in human 293T cells. Type of experiment: cell-based.
Experiment [4] addresses T3, Ectonucleoside triphosphate diphosphohydrolase 3 (Homo sapiens) (UniProt O75355).
T3 sequence (whole entry): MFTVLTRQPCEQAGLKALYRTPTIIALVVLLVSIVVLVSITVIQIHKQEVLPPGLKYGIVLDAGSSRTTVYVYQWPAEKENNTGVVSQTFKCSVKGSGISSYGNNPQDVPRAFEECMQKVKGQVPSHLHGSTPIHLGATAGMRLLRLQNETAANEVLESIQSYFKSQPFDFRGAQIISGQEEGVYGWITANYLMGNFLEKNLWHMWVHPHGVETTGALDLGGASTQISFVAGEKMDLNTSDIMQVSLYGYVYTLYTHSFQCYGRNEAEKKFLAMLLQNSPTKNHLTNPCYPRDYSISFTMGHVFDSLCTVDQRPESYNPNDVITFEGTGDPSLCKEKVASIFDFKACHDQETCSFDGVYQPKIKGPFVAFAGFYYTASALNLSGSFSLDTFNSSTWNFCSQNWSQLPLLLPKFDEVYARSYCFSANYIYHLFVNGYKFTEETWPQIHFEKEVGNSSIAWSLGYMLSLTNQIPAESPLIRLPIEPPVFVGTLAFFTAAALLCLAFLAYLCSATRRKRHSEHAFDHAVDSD
In words: Inhibition of human NTPDase 3 expressed in human 293T cells. Type of experiment: cell-based.

In experiment [5] the target is P2Y purinoceptor 1 (Meleagris gallopavo) (UniProt P49652). In words: Agonist activity at turkey P2Y1 receptor expressed in human 1321N1 cells assessed as increase in intracellular calcium concentration by dual-excitation spectrofluorimetric analysis. Type of experiment: functional, cell-based.
Chain of P2Y purinoceptor 1 (Meleagris gallopavo) (P49652 whole entry): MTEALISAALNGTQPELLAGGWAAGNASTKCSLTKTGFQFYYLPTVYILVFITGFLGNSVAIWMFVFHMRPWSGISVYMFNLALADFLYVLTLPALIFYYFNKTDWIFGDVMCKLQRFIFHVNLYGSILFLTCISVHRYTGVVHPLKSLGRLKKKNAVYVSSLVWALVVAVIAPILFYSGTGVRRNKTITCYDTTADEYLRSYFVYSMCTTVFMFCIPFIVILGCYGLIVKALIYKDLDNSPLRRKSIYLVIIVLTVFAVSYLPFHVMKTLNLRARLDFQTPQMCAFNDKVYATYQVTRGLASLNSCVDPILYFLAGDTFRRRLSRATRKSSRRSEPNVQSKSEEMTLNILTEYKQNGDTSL

Chain of P2Y purinoceptor 2 (P41231 whole entry): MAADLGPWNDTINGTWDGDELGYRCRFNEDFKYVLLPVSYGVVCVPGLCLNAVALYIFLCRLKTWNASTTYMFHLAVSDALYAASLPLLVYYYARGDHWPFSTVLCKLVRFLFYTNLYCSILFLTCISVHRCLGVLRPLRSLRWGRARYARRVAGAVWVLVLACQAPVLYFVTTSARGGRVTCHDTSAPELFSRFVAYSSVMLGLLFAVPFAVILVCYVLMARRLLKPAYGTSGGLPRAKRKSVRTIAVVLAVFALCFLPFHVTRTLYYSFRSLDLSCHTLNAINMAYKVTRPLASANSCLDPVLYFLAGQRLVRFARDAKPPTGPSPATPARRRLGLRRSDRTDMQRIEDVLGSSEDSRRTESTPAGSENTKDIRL

As to `CSc1nc(N)c2ncn([C@@H]3O[C@H](COP(=O)(O)OP(=O)(O)CP(=O)(O)O)[C@@H](O)[C@H]3O)c2n1`, the Activity in experiment [1] was 8%; in experiment [2], 23%. In addition, the result (at P2Y purinoceptor 2; in experiment [3]; in experiment [4]) was inactive.
As for `BP(=O)(OC[C@H]1O[C@@H](n2cnc3c(N)ncnc32)[C@H](O)[C@@H]1O)OP(=O)(O)CP(=O)(O)O` (stereo partly drawn), the Activity in experiment [1] came out at 1%; in experiment [2], 0%. Besides, the result (in experiment [5]; at P2Y purinoceptor 2; in experiment [3]; in experiment [4]) was inactive.
On to `BP(=O)(OC[C@H]1O[C@@H](n2cnc3c(N)nc(SC)nc32)[C@H](O)[C@@H]1O)OP(=O)(O)CP(=O)(O)O` (single isomer, unassigned; diastereomer B), for which the Activity in experiment [1] and in experiment [2] was less than 1% in each case. Further, the outcome (on P2Y purinoceptor 2; in experiment [3]; in experiment [4]) was inactive.
On to `BP(=O)(OC[C@H]1O[C@@H](n2cnc3c(N)ncnc32)[C@H](O)[C@@H]1O)OP(=O)(O)CP(=O)(O)O` (single isomer, unassigned; diastereomer B), for which the Activity in experiment [1] worked out at 0%; in experiment [2], 4%. Also, the outcome (in experiment [5]; at P2Y purinoceptor 2; in experiment [3]; in experiment [4]) was inactive.
For the compound `BP(=O)(OC[C@H]1O[C@@H](n2cnc3c(N)nc(SC)nc32)[C@H](O)[C@@H]1O)OP(=O)(O)CP(=O)(O)O` (single isomer, unassigned; diastereomer A), the figures for the Activity in experiment [1] and in experiment [2] were less than 1% and 0%, respectively. Besides, the result (in experiment [5]; on P2Y purinoceptor 2; in experiment [3]; in experiment [4]) was inactive.
